Data taken from ChEMBL document CHEMBL1275244, “Antimicrobial resistance among respiratory pathogens in Spain: latest data and changes over 11 years (1996-1997 to 2006-2007)” (2010).
≈ marks a conversion by molar mass, not a printed value.

Experiments:
Format in all cases: functional
Haemophilus influenzae [1] = assay: Antimicrobial activity against Haemophilus influenzae clinical isolates assessed as susceptible isolates by PK/PD technique
Haemophilus influenzae [2] = assay: Antimicrobial activity against Haemophilus influenzae clinical isolates assessed as resistant isolates by broth dilution method
Haemophilus influenzae [3] = assay: Antimicrobial activity against Haemophilus influenzae clinical isolates by broth dilution method
Streptococcus pyogenes [4] = assay: Antimicrobial activity against Streptococcus pyogenes clinical isolates assessed as susceptible isolates by broth dilution method
Method in brief: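 S. pyogenes clinical isolates held at −70°C in duplicate and recovered by hot-loop touching. MICs by the CLSI broth microdilution method in force in the study year, interpreted per CLSI M100-S19.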

Streptococcus pyogenes [5] = assay: Antimicrobial activity against Streptococcus pyogenes clinical isolates by broth dilution method
Streptococcus pyogenes [6] = assay: Antimicrobial activity against Streptococcus pyogenes clinical isolates assessed as resistant isolates by broth dilution method
Method in brief: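 S. pyogenes clinical isolates were held at −70°C in duplicate and revived by the hot-loop touching method. MICs were obtained by the CLSI broth microdilution procedure active in the year of study. Resistance was interpreted according to CLSI M100-S19.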

Streptococcus pneumoniae [7] = assay: Antimicrobial activity against Streptococcus pneumoniae clinical isolates assessed as susceptible isolates by PK/PD technique
Haemophilus influenzae [8] = assay: Antimicrobial activity against Haemophilus influenzae clinical isolates assessed as susceptible isolates by broth dilution method
Streptococcus pneumoniae [9] = assay: Antimicrobial activity against Streptococcus pneumoniae clinical isolates by broth dilution method
Streptococcus pneumoniae [10] = assay: Antimicrobial activity against Streptococcus pneumoniae clinical isolates assessed as susceptible isolates by broth dilution method
Method in brief: (§1)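 Isolates kept frozen at −70°C in duplicate and revived by hot-loop touching. MICs by the CLSI broth microdilution method active in the year of study, with S. pneumoniae ATCC 49619 as control. Categories assigned with CLSI M100-S19 breakpoints.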

Streptococcus pneumoniae [11] = assay: Antimicrobial activity against Streptococcus pneumoniae clinical isolates assessed as resistant isolates by broth dilution method
Streptococcus pneumoniae [12] = assay: Antimicrobial activity against Streptococcus pneumoniae clinical isolates assessed as susceptible isolates by po dosed PK/PD technique
Streptococcus pneumoniae [13] = assay: Antimicrobial activity against Streptococcus pneumoniae clinical isolates assessed as susceptible isolates by based on parenterally dosed broth dilution method; method in brief: as §1
Haemophilus influenzae [14] = assay: Antimicrobial activity against Haemophilus influenzae clinical isolates assessed as resistant isolates by based on po dosed broth dilution method
Method in brief: (§2)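 H. influenzae clinical isolates were stored at −70°C in duplicate and recovered by the hot-loop touching method without repeated thawing. MICs were determined by CLSI broth microdilution in Haemophilus test medium, following the method current in the study year. Each medium batch was checked for growth support with H. influenzae ATCC 10211. Controls were H. influenzae ATCC 49247 and ATCC 49766 and E. coli ATCC 35218. Categories were assigned per CLSI M100-S19.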

Haemophilus influenzae [15] = assay: Antimicrobial activity against Haemophilus influenzae clinical isolates assessed as susceptible isolates by based on po dosed broth dilution method
Method in brief: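 Clinical isolates stored in duplicate at −70°C and recovered by the hot-loop touching method. MICs by the CLSI broth microdilution method current in the study year, in Haemophilus test medium (HTM). Growth support of HTM checked with H. influenzae ATCC 10211. Controls were H. influenzae ATCC 49247 and ATCC 49766 and E. coli ATCC 35218. Susceptibility interpreted per CLSI M100-S19.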

Streptococcus pneumoniae [16] = assay: Antimicrobial activity against Streptococcus pneumoniae clinical isolates assessed as susceptible isolates by based on po dosed broth dilution method; method in brief: as §1
Haemophilus influenzae [17] = assay: Antimicrobial activity against Haemophilus influenzae clinical isolates by based on po dosed PK/PD technique
Streptococcus pneumoniae [18] = assay: Antimicrobial activity against Streptococcus pneumoniae clinical isolates by based on parenterally dosed broth dilution method; method in brief: as §1
Streptococcus pneumoniae [19] = assay: Antimicrobial activity against Streptococcus pneumoniae clinical isolates assessed as resistant isolates by based on parenterally dosed broth dilution method in presence of beta-lactamase inhibitor clavulanic acid
Method in brief: (§3)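 S. pneumoniae clinical isolates were kept frozen at −70°C in duplicate and recovered by hot-loop touching to avoid repeated freeze-thaw. MICs were measured by CLSI broth microdilution as in force in the study year, with S. pneumoniae ATCC 49619 as control strain. Susceptibility categories were interpreted using CLSI M100-S19 breakpoints.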

Streptococcus pneumoniae [20] = assay: Antimicrobial activity against Streptococcus pneumoniae clinical isolates by based on po dosed broth dilution method; method in brief: as §1
Haemophilus influenzae [21] = assay: Antimicrobial activity against Haemophilus influenzae clinical isolates by based on po dosed broth dilution method; method in brief: as §2
Streptococcus pneumoniae [22] = assay: Antimicrobial activity against Streptococcus pneumoniae clinical isolates assessed as resistant isolates by based on po dosed broth dilution method; method in brief: as §3
Streptococcus pneumoniae [23] = assay: Antimicrobial activity against Streptococcus pneumoniae clinical isolates assessed as susceptible isolates by based on parenterally dosed PK/PD technique

SMILES | Activity (Haemophilus influenzae [1]) | Activity (Haemophilus influenzae [2]) | MIC50 (Haemophilus influenzae [3]) | MIC90 (Haemophilus influenzae [3]) | Activity (Streptococcus pyogenes [4]) | MIC50 (Streptococcus pyogenes [5]) | MIC90 (Streptococcus pyogenes [5]) | Activity (Streptococcus pyogenes [6]) | Activity (Streptococcus pneumoniae [7]) | Activity (Haemophilus influenzae [8]) | MIC50 (Streptococcus pneumoniae [9]) | MIC90 (Streptococcus pneumoniae [9]) | Activity (Streptococcus pneumoniae [10]) | Activity (Streptococcus pneumoniae [11]) | also measured
CC1(C)S[C@@H]2[C@H](NC(=O)[C@H](N)c3ccccc3)C(=O)N2[C@H]1C(=O)O [AMPICILLIN] | 86.7% | 13.3% | 0.12 µg/mL (≈ 0.343 µM) | 4 µg/mL (≈ 11.4 µM) | 100% | ≤ 0.015 µg/mL | ≤ 0.015 µg/mL | 0% | 93.4% | 83.9% | ≤ 0.015 µg/mL | 2 µg/mL (≈ 5.72 µM) | – | – | –
CC[C@H]1OC(=O)[C@H](C)[C@@H](O[C@H]2C[C@@](C)(OC)[C@@H](O)[C@H](C)O2)[C@H](C)[C@@H](O[C@@H]2O[C@H](C)C[C@H](N(C)C)[C@H]2O)[C@](C)(O)C[C@@H](C)CN(C)[C@H](C)[C@@H](O)[C@]1(C)O [AZITHROMYCIN] | 23.8% | 0% | 0.25 µg/mL (≈ 0.334 µM) | 1 µg/mL (≈ 1.34 µM) | 81.1% | ≤ 0.015 µg/mL | 2 µg/mL (≈ 2.67 µM) | 11.6% | 74.3% | 100% | ≤ 0.015 µg/mL | ≥ 128 µg/mL | 77.6% | 20.8% | –
N[C@@H](C(=O)N[C@@H]1C(=O)N2C(C(=O)O)=C(Cl)CS[C@H]12)c1ccccc1 [CEFACLOR ANHYDROUS] | 25.8% | 0% | 1 µg/mL (≈ 2.72 µM) | 4 µg/mL (≈ 10.9 µM) | – | 0.03 µg/mL (≈ 0.0816 µM) | < 0.06 µg/mL | – | 75.9% | 97.8% | 0.125 µg/mL (≈ 0.34 µM) | 16 µg/mL (≈ 43.5 µM) | 79.1% | 19% | –
CO/N=C(\C(=O)N[C@@H]1C(=O)N2C(C(=O)O)=C(COC(C)=O)CS[C@H]12)c1csc(N)n1 [CEFOTAXIME] | 99.9% | 0.1% | ≤ 0.015 µg/mL | ≤ 0.015 µg/mL | 100% | ≤ 0.015 µg/mL | ≤ 0.015 µg/mL | 0% | 99.6% | 99.9% | ≤ 0.015 µg/mL | 0.25 µg/mL (≈ 0.549 µM) | 99.6% | 0.2% | –
CO/N=C(\C(=O)N[C@@H]1C(=O)N2C(C(=O)O)=C(COC(N)=O)CS[C@H]12)c1ccco1 [CEFUROXIME] | – | – | – | – | – | ≤ 0.015 µg/mL | ≤ 0.015 µg/mL | – | – | – | – | – | – | – | Activity (Streptococcus pneumoniae [12]): 94.5%; Activity (Streptococcus pneumoniae [13]): 83.8%; Activity (Haemophilus influenzae [14]): 0.1%; Activity (Haemophilus influenzae [15]): 99.3%; Activity (Streptococcus pneumoniae [16]): 94.5%; Activity (Haemophilus influenzae [17]): 91.4%; MIC50 (Streptococcus pneumoniae [18]): ≤ 0.015 µg/mL; MIC90 (Streptococcus pneumoniae [18]): 1 µg/mL (≈ 2.36 µM); Activity (Streptococcus pneumoniae [19]): 5.5%; MIC50 (Streptococcus pneumoniae [20]): ≤ 0.015 µg/mL; MIC90 (Streptococcus pneumoniae [20]): 1 µg/mL (≈ 2.36 µM); MIC50 (Haemophilus influenzae [21]): 0.5 µg/mL (≈ 1.18 µM); MIC90 (Haemophilus influenzae [21]): 1 µg/mL (≈ 2.36 µM); Activity (Streptococcus pneumoniae [22]): 1.3%; Activity (Streptococcus pneumoniae [23]): 99.3%
CC[C@H]1OC(=O)[C@H](C)[C@@H](O[C@H]2C[C@@](C)(OC)[C@@H](O)[C@H](C)O2)[C@H](C)[C@@H](O[C@@H]2O[C@H](C)C[C@H](N(C)C)[C@H]2O)[C@](C)(OC)C[C@@H](C)C(=O)[C@H](C)[C@@H](O)[C@]1(C)O [CLARITHROMYCIN] | 5.1% | 0% | 2 µg/mL (≈ 2.67 µM) | 4 µg/mL (≈ 5.35 µM) | 80.9% | ≤ 0.015 µg/mL | 2 µg/mL (≈ 2.67 µM) | 16.5% | 78.2% | 99.3% | ≤ 0.015 µg/mL | ≥ 128 µg/mL | 78.2% | 20.9% | –
CC[C@H]1OC(=O)[C@H](C)[C@@H](O[C@H]2C[C@@](C)(OC)[C@@H](O)[C@H](C)O2)[C@H](C)[C@@H](O[C@@H]2O[C@H](C)C[C@H](N(C)C)[C@H]2O)[C@](C)(O)C[C@@H](C)C(=O)[C@H](C)[C@@H](O)[C@]1(C)O [ERYTHROMYCIN] | 32.5% | – | 1 µg/mL (≈ 1.36 µM) | 4 µg/mL (≈ 5.45 µM) | 80.6% | ≤ 0.015 µg/mL | 2 µg/mL (≈ 2.73 µM) | 19% | 78.9% | – | ≤ 0.015 µg/mL | ≥ 128 µg/mL | 78.9% | 21.1% | –
C[C@H]1COc2c(N3CCN(C)CC3)c(F)cc3c(=O)c(C(=O)O)cn1c23.C[C@H]1COc2c(N3CCN(C)CC3)c(F)cc3c(=O)c(C(=O)O)cn1c23.O [LEVOFLOXACIN] | 99.9% | 0.1% | ≤ 0.015 µg/mL | ≤ 0.015 µg/mL | 100% | 0.125 µg/mL | 0.25 µg/mL | 0% | 97.7% | 99.9% | 0.125 µg/mL | 0.25 µg/mL | 97.6% | 0.5% | –
CC1(C)S[C@@H]2[C@H](NC(=O)Cc3ccccc3)C(=O)N2[C@H]1C(=O)O [PENICILLIN G] | – | – | – | – | 100% | ≤ 0.015 µg/mL | ≤ 0.015 µg/mL | 0% | – | – | – | – | – | – | Activity (Streptococcus pneumoniae [13]): 99.8%; Activity (Streptococcus pneumoniae [16]): 77.1%; MIC50 (Streptococcus pneumoniae [18]): ≤ 0.015 µg/mL; MIC90 (Streptococcus pneumoniae [18]): 0.5 µg/mL (≈ 1.5 µM); Activity (Streptococcus pneumoniae [19]): 0%; MIC50 (Streptococcus pneumoniae [20]): ≤ 0.015 µg/mL; MIC90 (Streptococcus pneumoniae [20]): 0.5 µg/mL (≈ 1.5 µM); Activity (Streptococcus pneumoniae [22]): 0.9%
